# Experimental data taken from ChEMBL document CHEMBL5032509, “Design of a Stable Cyclic Peptide Analgesic Derived from Sunflower Seeds that Targets the κ-Opioid Receptor for the Treatment of Chronic Abdominal Pain” (J Med Chem, 2021).
# Calls of active or inactive are those of the source. The calls are words filed in the database; no cut-off is given here. Bridge positions count the residues as written; N and C are the ends. Square brackets hold non-standard residues; d marks the D form. Peptide text beside a SMILES is read from it. dNle = CCCC[C@@H](N)C(=O)O
# Columns and labels:
# [1] = target: Kappa-type opioid receptor (Mus musculus) (UniProt P33534); assay: Agonist activity at mouse KOR expressed in HEK293 cell assessed as maximal inhibition of cAMP concentration incubated for 1 hrs by time-resolved fluorescence resonance energy transfer assay relative to control; assay type: functional, cell-based; settings: filed as agonist
# Method in brief: (§1)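 HEK293 cells stably expressing mouse KOR, 2000 cells/well, exposed to log-spaced peptide concentrations with forskolin (10 µM final) for 30 min at 37 °C. Eu-cryptate cAMP and d2-labelled anti-cAMP antibody then added for 1 h at room temperature. HTRF read as the 665/620 nm ratio, in triplicate. Three-parameter fit with bottom fixed at zero and slope one gives EC50 and Emax. Normalised to the highest dyn A 1–13 concentration (100%).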
# [2] = Stability of the compound in simulated gastric fluid at pH 1.2 assessed as drug degradation by UPLC-UV analysis; assay type: ADME
# Method in brief: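 Peptide stock (2 mM in water) diluted 5:95 into USP simulated gastric fluid, pepsin added after adjusting to pH 1.2, incubated at 37 °C. Aliquots taken at 0, 15, 30 min and 1, 3, 6 h, quenched in ice-cold methanol. Data fitted to exponential decay for half-life.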
# [3] = target: T1, Kappa-type opioid receptor (Mus musculus, UniProt P33534); assay: Displacement of [3H]-diprenorphine from mouse KOR expressed in HEK293 cell membranes by radioligand binding assay relative to control; parameters: species or system Cell membrane
# Method in brief: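 Membranes from HEK293 cells stably expressing mouse KOR (7 µg/assay). Filtered onto PEI-soaked GF/C filters. Specific binding = total minus nonspecific, normalized to binding without peptide. […]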
# [4] = target: T1, Kappa-type opioid receptor; assay: Agonist activity at mouse KOR expressed in HEK293 cell assessed as inhibition of cAMP concentration incubated for 1 hrs by time-resolved fluorescence resonance energy transfer assay; assay type: functional, cell-based
# Method in brief: as §1, with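 “temperature.” for “temperature. HTRF read as the 665/620 nm ratio, in triplicate.”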
# [5] = species: Mus musculus; assay: Analgesic activity in chronic visceral hypersensitivity-induced chronic abdominal pain mouse model assessed as reduction in colonic nociceptor mechano-sensitivity at 0.1 uM measured at 5 mins by Von Frey filament assay; assay type: functional
# Method in brief: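 Ex vivo colon with attached splanchnic nerves from male C57BL/6J mice, 28 days after DNBS-induced colitis. Colon superfused with carbogen-gassed modified Krebs at 34 °C. Single-unit extracellular recordings of nociceptor firing to 2 g von Frey filament stimulation, repeated after 5 min drug application via a metal ring over the receptive field.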
# [6] = target: Kappa-type opioid receptor (Mus musculus) (UniProt P33534); assay: Displacement of [3H]-diprenorphine from mouse KOR expressed in HEK293 cell membranes at 10 uM by two-point binding assay; settings: Cell membrane, filed as agonist
# Method in brief: (§2)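 Two-point competition at 10 µM and 100 nM peptide. Membranes (7 µg) from HEK293 cells stably expressing mouse KOR incubated with [3H]-diprenorphine (1 nM final) for 1 h at 37 °C in 50 mM Tris–HCl pH 7.4, 10 mM MgCl2, 0.1% BSA. Stopped by filtration onto PEI-soaked GF/C filters. Nonspecific binding subtracted; normalised to specific binding without peptide; mean ± SD.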
# [7] = target: Kappa-type opioid receptor (Mus musculus) (UniProt P33534); assay: Displacement of [3H]-diprenorphine from mouse KOR expressed in HEK293 cell membranes at 100 nM by two-point binding assay; settings: Cell membrane, filed as agonist; method in brief: as §2
# [8] = target: Mu-type opioid receptor (Mus musculus, UniProt P42866); assay: Displacement of [3H]-diprenorphine from mouse MOR expressed in HEK293 cell membranes by radioligand binding assay relative to control; parameters: species or system Cell membrane
# Method in brief: (§3)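 Membranes from HEK293 cells stably expressing mouse DOR (20 µg/assay) or MOR (50 µg/assay). Incubated with 1 nM final [3H]-diprenorphine in 50 mM Tris–HCl pH 7.4, 10 mM MgCl2, 0.1% BSA for 1 h at 37 °C, in duplicate. Stopped by filtration onto PEI-soaked GF/C filters. Specific binding = total minus nonspecific, normalized to specific binding without peptide; n = 2.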
# [9] = target: Delta-type opioid receptor (Mus musculus, UniProt P32300); assay: Displacement of [3H]-diprenorphine from mouse DOR expressed in HEK293 cell membranes by radioligand binding assay relative to control; parameters: species or system Cell membrane; method in brief: as §3
# [10] = target: T1, Kappa-type opioid receptor; assay: Agonist activity at EGFP-tagged mouse KOR expressed in HEK293 cells co-expressing beta-arrestin2 nano-luciferase assessed as beta-arrestin2 recruitment for 5 mins by BRET assay; assay type: functional, cell-based
# Method in brief: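 HEK293 cells co-transfected with human β-arrestin-2 nano-luciferase and mouse KOR-EGFP plasmids (1:10). After ≥16 h they were plated in phenol red-free DMEM with 10% FBS and left to adhere overnight, then serum-starved 1 h at 37 °C. Furimazine (1:50) added for 5 min at 37 °C, with a 5 min baseline. Peptide added for 5 min at 37 °C in triplicate. Luminescence read at 460 nm and EGFP fluorescence at 510 nm.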
# [11] = test system: Mus musculus; assay: Effect on healthy mouse assessed as visceromotor response measured at different colorectal distention pressure at 10 uM intra-colonic administration as enema by electromyography; assay type: ADME, organism-based; settings: in vivo, other
# Method in brief: (§4)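 Healthy or CVH (DNBS 6 mg in 30% ethanol enema, 28 d recovery) female mice. Under brief isoflurane, 100 µL enema of saline vehicle or peptide (10 µM). EMG from abdominal muscle electrodes during balloon CRD at 20, 40, 50, 60 and 80 mmHg (20 s each), run 10–30 min after dosing. Rectified, integrated AUC; mean ± SEM.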
# [12] = test system: Mus musculus; assay: Reduction in visceromotor response in chronic visceral hypersensitivity-induced chronic abdominal pain mouse model measured at different colorectal distention pressure at 10 uM intra-colonic administration as enema by electromyography; assay type: functional, organism-based; method in brief: as §4
# [13] = species: Mus musculus; assay: Analgesic activity in chronic visceral hypersensitivity-induced chronic abdominal pain mouse model assessed as reduction in mechanical stimulation induced action potential firing of colonic nociception at 1 uM measured at 5 mins […]; assay type: functional
# Method in brief: (§5)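 Ex vivo colon with attached splanchnic nerve from DNBS-induced CVH mice. Colon superfused with carbogen-gassed modified Krebs at 34 °C. Single-unit extracellular recording of nociceptor firing to 2 g von Frey probing, repeated after 5 min ring application of peptide (1 µM), with or without 5 min nor-BNI pre-incubation. Paired t-test.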
# [14] = species: Mus musculus; assay: Analgesic activity in chronic visceral hypersensitivity-induced chronic abdominal pain mouse model assessed as reduction in colonic nociceptor mechano-sensitivity at 1 uM in presence of 0.1 uM nor-BNI measured at 5 mins […]; assay type: functional; method in brief: as §5
# [15] = Toxicity in mouse assessed as motor coordination by measuring latency to fall in mouse at 5 mg/kg, ip measured at 45 mins by rotarod test; assay type: organism-based; settings: in vivo, 0.75 h
# Method in brief: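 Male C57BL/6N mice (8 weeks) given 5 mg/kg i.p. in saline (10 µL/g); vehicle 0.9% NaCl. After habituation, drum accelerated from 4 to 40 rpm. Three trials 15 min apart, starting 45 min post-injection; latency to fall averaged. Mean ± SEM, one-way ANOVA with Fisher's LSD, N = 8–12/group.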
# [16] = Toxicity in mouse assessed as […] by measuring vocalization in mouse at 5 mg/kg, ip measured at 60 mins by […]; assay type: organism-based; settings: in vivo, 1 h
# [17] = Toxicity in mouse assessed as […] by measuring flinch response in mouse at 5 mg/kg, ip measured at 60 mins by […]; assay type: organism-based; settings: in vivo, 1 h
# Method in brief: (§6)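 Male C57BL/6N mice given 5 mg/kg i.p. in saline (vehicle 0.9% NaCl). Jump-flinch test 60 min post-injection: 1 min exploration, then 1 s foot shocks every 30 s at six intensities. Intensity at first flinch, vocalization and jump recorded. Mean ± SEM, one-way ANOVA with Fisher's LSD, N = 8–12/group.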
# [18] = Toxicity in mouse assessed as […] by measuring jump response in mouse at 5 mg/kg, ip measured at 60 mins by […]; assay type: organism-based; settings: in vivo, 1 h; method in brief: as §6
# Chain of Kappa-type opioid receptor (Mus musculus) (P33534 whole entry): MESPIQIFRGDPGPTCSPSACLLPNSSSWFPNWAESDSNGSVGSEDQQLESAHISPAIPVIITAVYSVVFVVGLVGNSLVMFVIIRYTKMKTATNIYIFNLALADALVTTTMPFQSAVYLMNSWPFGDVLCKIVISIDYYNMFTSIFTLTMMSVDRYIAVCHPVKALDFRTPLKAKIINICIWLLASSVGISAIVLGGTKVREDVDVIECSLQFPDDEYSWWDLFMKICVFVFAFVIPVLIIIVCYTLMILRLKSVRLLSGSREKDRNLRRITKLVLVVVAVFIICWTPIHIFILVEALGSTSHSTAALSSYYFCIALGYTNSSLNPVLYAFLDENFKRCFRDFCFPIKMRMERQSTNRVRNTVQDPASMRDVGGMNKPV
# T1 sequence (P33534 whole entry): as above
# Chain of Mu-type opioid receptor (P42866 whole entry): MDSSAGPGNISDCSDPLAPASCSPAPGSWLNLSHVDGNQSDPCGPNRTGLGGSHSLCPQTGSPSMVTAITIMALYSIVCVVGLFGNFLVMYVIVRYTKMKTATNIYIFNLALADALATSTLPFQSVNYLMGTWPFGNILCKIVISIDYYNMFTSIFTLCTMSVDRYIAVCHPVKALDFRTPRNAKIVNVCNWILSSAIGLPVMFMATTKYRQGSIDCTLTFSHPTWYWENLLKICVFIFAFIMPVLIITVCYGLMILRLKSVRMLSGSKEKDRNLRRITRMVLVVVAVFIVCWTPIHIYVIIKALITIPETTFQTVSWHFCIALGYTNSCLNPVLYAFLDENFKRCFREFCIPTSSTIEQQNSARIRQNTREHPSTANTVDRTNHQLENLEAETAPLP
# Chain of Delta-type opioid receptor (P32300 whole entry): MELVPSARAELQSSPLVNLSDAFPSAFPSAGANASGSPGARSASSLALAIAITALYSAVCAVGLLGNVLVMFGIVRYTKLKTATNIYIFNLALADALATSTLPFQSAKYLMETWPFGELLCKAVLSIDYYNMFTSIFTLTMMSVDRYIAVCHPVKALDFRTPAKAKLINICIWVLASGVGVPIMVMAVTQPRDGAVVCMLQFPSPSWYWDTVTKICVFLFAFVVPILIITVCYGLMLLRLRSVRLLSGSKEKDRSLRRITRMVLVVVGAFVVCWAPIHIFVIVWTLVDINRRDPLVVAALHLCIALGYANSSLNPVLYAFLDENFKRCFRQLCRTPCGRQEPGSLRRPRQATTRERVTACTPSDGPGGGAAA
structure (smiles),measurement,setting,value
CC[C@H](C)[C@H](NC(=O)[C@H](CCCN=C(N)N)NC(=O)[C@H](CCCN=C(N)N)NC(=O)[C@H](CC(C)C)NC(=O)[C@H](Cc1ccccc1)NC(=O)CNC(=O)CNC(=O)[C@@H](N)Cc1ccc(O)cc1)C(=O)N[C@@H](CCCN=C(N)N)C(=O)N1CCC[C@H]1C(=O)N[C@@H](CCCCN)C(=O)N[C@@H](CC(C)C)C(=O)N[C@@H](CCCCN)C(N)=O,Emax,[1],100%
same,half-life,[2],< 15 min
CC[C@H](C)[C@@H]1NC(=O)[C@@H]2CCCN2C(=O)[C@@H]2CCCN2C(=O)[C@H]([C@@H](C)CC)NC(=O)[C@H](CO)NC(=O)[C@H](CCCCN)NC(=O)[C@H]([C@@H](C)O)NC(=O)[C@@H]2CSSC[C@H](NC1=O)C(=O)N[C@@H](Cc1ccccc1)C(=O)N1CCC[C@H]1C(=O)N[C@@H](CC(=O)O)C(=O)NCC(=O)N[C@@H](CCCNC(=N)N)C(=O)N2,Ki,[3],> 30 µM
CC[C@H](C)[C@@H]1NC(=O)[C@H](CCCNC(=N)N)NC(=O)[C@H](CCCNC(=N)N)NC(=O)[C@H](CC(C)C)NC(=O)[C@H](Cc2ccccc2)NC(=O)CNC(=O)CNC(=O)[C@H](Cc2ccc(O)cc2)NC(=O)[C@@H]2CSSC[C@H](NC1=O)C(=O)N[C@@H](Cc1ccccc1)C(=O)N1CCC[C@H]1C(=O)N[C@@H](CC(=O)O)C(=O)NCC(=O)N[C@@H](CCCNC(=N)N)C(=O)N2,Ki,[3]; hek293,3.2 µM
same,EC50,[4]; hek293,1.4 µM
Oc1ccc2c3c1O[C@H]1c4[nH]c5c(c4C[C@@]4(O)[C@@H](C2)N(CC2CC2)CC[C@]314)C[C@@]1(O)[C@H]2Cc3ccc(O)c4c3[C@@]1(CCN2CC1CC1)[C@H]5O4,Activity,[5],inactive
CC[C@H](C)[C@@H]1NC(=O)[C@@H]2CCCN2C(=O)[C@@H]2CCCN2C(=O)[C@H]([C@@H](C)CC)NC(=O)[C@H](CO)NC(=O)[C@H](C)NC(=O)[C@H]([C@@H](C)O)NC(=O)[C@@H]2CSSC[C@H](NC1=O)C(=O)N[C@@H](Cc1ccc(O)cc1)C(=O)NCC(=O)NCC(=O)N[C@@H](Cc1ccccc1)C(=O)N[C@@H](CCCNC(=N)N)C(=O)N2 (cyclo(ASIPPICYGGFRCT); disulfide 7-13),Ki,[3]; hek293,> 10 µM
CC[C@H](C)[C@@H]1NC(=O)[C@@H]2CCCN2C(=O)[C@@H]2CCCN2C(=O)[C@H]([C@@H](C)CC)NC(=O)[C@H](CO)NC(=O)[C@H](C)NC(=O)[C@H]([C@@H](C)O)NC(=O)[C@@H]2CSSC[C@H](NC1=O)C(=O)N[C@H](Cc1ccccc1)C(=O)N[C@H](Cc1ccccc1)C(=O)N[C@H](CC(C)C)C(=O)N[C@H](CCCCN)C(=O)N[C@@H](CCCNC(=N)N)C(=O)N2 (cyclo(ASIPPIC[dF][dF][dL][dK]RCT); disulfide 7-13),Ki,[3]; hek293,> 10 µM
CCCC[C@H]1NC(=O)[C@@H](Cc2ccccc2)NC(=O)[C@@H](Cc2ccccc2)NC(=O)[C@@H]2CSSC[C@H](NC(=O)[C@H](CCCNC(=N)N)NC(=O)[C@@H](CCCNC(=N)N)NC1=O)C(=O)N[C@@H]([C@@H](C)O)C(=O)N[C@@H](C)C(=O)N[C@@H](CO)C(=O)N[C@@H]([C@@H](C)CC)C(=O)N1CCC[C@H]1C(=O)N1CCC[C@H]1C(=O)N[C@@H]([C@@H](C)CC)C(=O)N2 (cyclo(ASIPPIC[dF][dF][dNle][dR]RCT); disulfide 7-13),Ki,[3]; hek293,> 10 µM
CC[C@H](C)[C@@H]1NC(=O)[C@@H]2CCCN2C(=O)[C@H](Cc2ccccc2)NC(=O)CNC(=O)CNC(=O)[C@H](Cc2ccc(O)cc2)NC(=O)[C@H]([C@@H](C)O)NC(=O)[C@@H]2CSSC[C@H](NC1=O)C(=O)N[C@@H](Cc1ccccc1)C(=O)N1CCC[C@H]1C(=O)N[C@@H](CC(=O)O)C(=O)NCC(=O)N[C@@H](CCCNC(=N)N)C(=O)N2 (cyclo(CFPDGRCTYGGFPI); disulfide 1-7),Ki,[3]; hek293,> 10 µM
CC[C@H](C)[C@@H]1NC(=O)[C@@H]2CSSC[C@H](NC(=O)[C@H](CCCCN)NC(=O)[C@H](CC(C)C)NC(=O)[C@H](CCCCN)NC(=O)[C@@H]3CCCN3C(=O)[C@H](CCCNC(=N)N)NC1=O)C(=O)N[C@@H](Cc1ccc(O)cc1)C(=O)NCC(=O)NCC(=O)N[C@@H](Cc1ccccc1)C(=O)N[C@@H](CC(C)C)C(=O)N[C@@H](CCCNC(=N)N)C(=O)N[C@@H](CCCNC(=N)N)C(=O)N2 (cyclo(CIRPKLKCYGGFLRR); disulfide 1-8),Ki,[3],0.021 µM
same,Activity,[6],Active
same,EC50,[4],0.045 µM
same,Activity,[7],Active
same,Ki,[8],> 10 µM
same,Ki,[9],> 10 µM
same,EC50,[10],1.4 µM
same,Activity,[11],Non-Toxic
same,Activity,[12],Active
same,Activity,[13],Active
same,Activity,[14],Active
same,Activity,[15],Non-Toxic
same,Activity,[16],Non-Toxic
same,Activity,[17],Non-Toxic
same,Activity,[18],Non-Toxic
